The text below walks through data of ChEMBL document CHEMBL4339193, “Phenotypic Screening-Based Identification of 3,4-Disubstituted Piperidine Derivatives as Macrophage M2 Polarization Modulators: An Opportunity for Treating Multiple Sclerosis” (J Med Chem, 2019).

In data set [1] the test system is RAW264.7. Briefly: Inhibition of M1 polarization in mouse RAW264.7 cells assessed as down regulation of IL6 mRNA expression at 300 nM measured after 24 hrs by qRT-PCR analysis. Format: functional, cell-based.
Data set [2] in a line: Tmax in Sprague-Dawley rat at 50 mg/kg, po administered as single dose via gavage by LC/MS analysis. As to conditions: in vivo. In kind it is ADME, organism-based. The essentials: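 Single dose given to rats. Venous blood (100 µL) drawn at 0, 0.5, 1, 2, 4, 8 and 12 h. Plasma separated by centrifugation and stored at -20 °C, then compound measured by LC/MS. Cmax, Tmax, t1/2 and AUC derived from the concentration-time data.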

Each structure is given as a SMILES string. The source made the active and inactive calls. The rule behind the calls is not given here.

On to `Cl.Cn1ncc(Cl)c1-c1ccc(C(=O)N[C@@H]2CNCC[C@H]2c2cccc(F)c2)cc1`, for which the inhibition entry in data set [1] was “Active”. Moreover, the Tmax in data set [2] came out at 3.25 h.
